Experimental data from different studies.
Protocols differ between the studies behind these lines. Values after ≈ are worked out from the molar mass of the structure shown.

C[C@@H]1[C@H](O)[C@@H](C)/C=C/C=C/C=C/C=C/C=C/C=C/C=C/[C@H](O[C@@H]2O[C@H](C)[C@@H](O)[C@H](N)[C@@H]2O)C[C@@H]2O[C@](O)(C[C@@H](O)C[C@@H](O)[C@H](O)CC[C@@H](O)C[C@@H](O)CC(=O)O[C@H]1C)C[C@H](O)[C@H]2C(=O)O — MFC (Pichia kudriavzevii; microbial killing; ATCC6258): 1.35 µM (≈ 1.25 µg/mL)
COc1ccc(-c2cc(-c3ccc4oc(=O)cc(C)c4c3O)nc(N)n2)cc1 — inhibition (KB; cell growth or viability, MTT; 8 µg/mL, 72 h): 0%
CCCCCCCCCN1CCN(CC(O)(Cn2cncn2)c2ccc(F)cc2F)CC1 (stereo not drawn) — MIC (Pichia kudriavzevii; microbial growth, broth dilution; ATCC6258; 48 h): 0.975 mg/L (≈ 2.17 µM)
COC(=O)COc1ccc(NC(=O)C2(c3ccc(Cl)cc3)CC2)cc1 — GI50 (U-937; cell growth or viability, ATP luminescence; 72 h): 3.9 µM
C[C@@H](c1ncncc1F)[C@](O)(Cn1cncn1)c1ccc(F)cc1F — IC50 (Acanthamoeba quina; parasite growth, resazurin; 96 h): 1.32 µM
COC(=O)COc1ccc(NC(=O)C2(c3cccc(C)c3)CC2)cc1 — GI50 (U-937; cell growth or viability, ATP luminescence; 72 h): > 200 µM
Cc1cc(=O)oc2ccc(-c3cc(-c4cccc([N+](=O)[O-])c4)nc(N)n3)c(O)c12 — inhibition (KB; cell growth or viability, MTT; 32 µg/mL, 72 h): 28%
COC(=O)COc1ccc(NC(=O)C2(c3ccc(Cl)c(Cl)c3)CC2)cc1 — GI50 (U-937; cell growth or viability, ATP luminescence; 72 h): 3 µM
Cc1cc(=O)oc2ccc(-c3cc(-c4ccc(Cl)cc4)nc(N)n3)c(O)c12 — inhibition (KB; cell growth or viability, MTT; 128 µg/mL, 72 h): 60%
C[C@@H]1[C@H](O)[C@@H](C)/C=C/C=C/C=C/C=C/C=C/C=C/C=C/[C@H](O[C@@H]2O[C@H](C)[C@@H](O)[C@H](N)[C@@H]2O)C[C@@H]2O[C@](O)(C[C@@H](O)C[C@@H](O)[C@H](O)CC[C@@H](O)C[C@@H](O)CC(=O)O[C@H]1C)C[C@H](O)[C@H]2C(=O)O — IC50 (Pichia kudriavzevii; microbial growth; ATCC6258): 0.95 mg/L
Cc1cc(=O)oc2ccc(-c3cc(-c4cccc(Cl)c4)nc(N)n3)c(O)c12 — inhibition (KB; cell growth or viability, MTT; 8 µg/mL, 72 h): 5%
OC(CN1CCOCC1)(Cn1cncn1)c1ccc(F)cc1F (stereo not drawn) — MIC (Pichia kudriavzevii; microbial growth, broth dilution; ATCC6258; 48 h): > 31.3 mg/L
